The nature of data set [1]: Biodistribution of [18F]FES in beta estrogen receptor knock out mouse bone after 1 h; (n=3). The settings on record: in vivo. The data set is classed as ADME, organism-based, Bone element.
Data set [2] is described as follows: Biodistribution of [18F]FES in beta estrogen receptor knock out mouse spleen after 1 h; (n=3). The data set is classed as ADME, organism-based. The settings on record: in vivo.
Data set [3] can be described thus: Biodistribution of [18F]FES in alpha estrogen receptor knock out mouse spleen after 1 h; (n=3). Type of data set: ADME, organism-based. Particulars: in vivo.
A short description of data set [4]: Biodistribution of [18F]FES in beta estrogen receptor knock out mouse brain after 30 min(n=2); mice in nonestrus stage. The data set is classed as ADME, organism-based. The settings on record: in vivo, 0.5 h.
The nature of data set [5]: Biodistribution of [18F]FES in beta estrogen receptor knock out mouse fat after 2 h; (n=3). Type of data set: ADME, organism-based, Adipose tissue. The settings on record: in vivo.
Data set [6] in a line: Biodistribution of [18F]FES in beta estrogen receptor knock out mouse lung after 30 min; (n=3). Type of data set: ADME, organism-based. The settings on record: in vivo, 0.5 h.
The nature of data set [7]: Biodistribution of [18F]FES in beta estrogen receptor knock out mouse brain after 2 h; (n=3). The settings on record: in vivo. Type of data set: ADME, organism-based.
The nature of data set [8]: Biodistribution of [18F]FES in beta estrogen receptor knock out mouse heart after 2 h; (n=3). The data set is classed as ADME, organism-based. Particulars: in vivo.
Data set [9] can be described thus: Biodistribution of [18F]-FES in alpha estrogen receptor knock out mouse thymus after 30 min; (n=3). The data set is classed as ADME, organism-based. The settings on record: in vivo, 0.5 h. An outline of the steps:
(§1)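 Female αERKO mice rested 48 h after shipping and fed estrogen-free chow. Estrous stage was checked by daily vaginal smears, and mice were used in diestrus. Each received 13 µCi [18F]FES in 100 µL 10% ethanol/saline. Animals were sacrificed at 30 min, 1 h or 2 h (n = 3 each). Tissue uptake is reported as %ID/g ± SD.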

The nature of data set [10]: Biodistribution of [18F]FES in beta estrogen receptor knock out mouse spleen after 2 h; (n=3). The data set is classed as ADME, organism-based. The settings on record: in vivo.
Data set [11] can be described thus: Biodistribution of [18F]FES in beta estrogen receptor knock out mouse blood after 30 min(n=2); mice in nonestrus stage. The data set is classed as ADME, organism-based. The settings on record: in vivo, 0.5 h.
Data set [12] can be described thus: Biodistribution of [18F]FES in alpha estrogen receptor knock out mouse kidney after 1 h; (n=3). The data set is classed as ADME, organism-based. The settings on record: in vivo. An outline of the steps: (§2)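 Female αERKO mice were rested 48 h after shipping and fed estrogen-free chow. They were staged by daily vaginal smears and studied in diestrus. Each received 13 µCi [18F]FES in 100 µL 10% ethanol/saline and was sacrificed at 30 min, 1 h or 2 h (n = 3 per time). Tissue uptake is given as %ID/g ± SD.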

The nature of data set [13]: Biodistribution of [18F]FES in alpha estrogen receptor knock out mouse heart after 1 h; (n=3). The data set is classed as ADME, organism-based. Particulars: in vivo. The method in brief: as §1
Data set [14] in a line: Biodistribution of [18F]FES in alpha estrogen receptor knock out mouse fat after 2 h; (n=3). Type of data set: ADME, organism-based, Adipose tissue. Particulars: in vivo. An outline of the steps: as §2
A short description of data set [15]: Biodistribution of [18F]FES in beta estrogen receptor knock out mouse thymus after 30 min(n=2); mice in nonestrus stage. The data set is classed as ADME, organism-based. The settings on record: in vivo, 0.5 h.
The nature of data set [16]: Biodistribution of [18F]-FES in beta estrogen receptor knock out mouse bone after 30 min(n=2); mice in nonestrus stage. Type of data set: ADME, organism-based, Bone element. The settings on record: in vivo, 0.5 h. An outline of the steps:
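Female βERKO mice on estrogen-free chow were staged by vaginal smear and used in a nonestrus (diestrus) stage. Each received 13 µCi [18F]FES in 100 µL 10% ethanol/saline and was sacrificed at 30 min (n = 2). Uptake is given as %ID/g ± SD.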

The nature of data set [17]: Biodistribution of [18F]FES in alpha estrogen receptor knock out mouse muscle after 30 min; (n=3). Type of data set: ADME, organism-based, Muscle tissue. The settings on record: in vivo, 0.5 h.
Data set [18] in a line: Biodistribution of [18F]FEDPN in beta estrogen receptor knock out mouse ovaries after 1 h; (n=3). Type of data set: ADME, organism-based, Female gonad. Particulars: in vivo. The method in brief: (§3)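 αERKO and βERKO mice, staged by daily vaginal smears and kept on estrogen-free chow, were studied in a nonestrous stage. Each mouse received 11 μCi of tracer in 130 μL of 10% ethanol/saline. Mice were killed at 30 min, 1 h or 2 h (n = 3 each). Organs were removed, blotted, weighed and gamma-counted against an injectate standard. Uptake is given as %ID/g ± SD.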

Data set [19] is described as follows: Biodistribution of [18F]FEDPN in rat lung after 30 min when given in tail vein; (n=5). Type of data set: ADME, organism-based. The settings on record: in vivo, iv, 0.5 h. An outline of the steps:
(§4)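 Immature female Sprague–Dawley rats (<25 days old) under isoflurane/O2 got 20 µCi tracer in 150 µL 20% ethanol/saline by tail vein. […] Rats were killed at 30 min, 1 h or 2 h. Organs were blotted, weighed and gamma-counted against an injectate standard. Data are %ID/g ± SD, five rats per point.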

Data set [20] in a line: Biodistribution of [18F]FEDPN in beta estrogen receptor knock out mouse liver after 1 h; (n=3). Particulars: in vivo. The data set is classed as ADME, organism-based. An outline of the steps: as §3
Data set [21] in a line: Biodistribution of [18F]FEDPN in alpha estrogen receptor knock out mouse ovaries after 30 min; (n=3). Type of data set: ADME, organism-based, Female gonad. The settings on record: in vivo, 0.5 h. The method in brief: as §3
A short description of data set [22]: Biodistribution of [18F]FEDPN in beta estrogen receptor knock out mouse heart after 30 min; (n=3). Particulars: in vivo, 0.5 h. Type of data set: ADME, organism-based. The method in brief: as §3
The nature of data set [23]: Biodistribution of [18F]FEDPN in rat spleen after 1 h when given in tail vein; (n=5). Type of data set: ADME, organism-based. The settings on record: in vivo, iv. An outline of the steps:
as §4

The nature of data set [24]: Biodistribution of [18F]FEDPN in alpha estrogen receptor knock out mouse brain after 30 min; (n=3). The data set is classed as ADME, organism-based. Particulars: in vivo, 0.5 h. An outline of the steps:
(§5)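 ERKO female mice (αERKO or βERKO), rested 48 h after shipping, placed on estrogen-free chow, and staged by daily vaginal smears. Injected in a nonestrous stage with 11 µCi [18F]FEDPN in 130 µL of 10% ethanol/saline. Killed at 30 min, 1 h or 2 h. Organs counted and reported as %ID/g ± SD, three animals per point.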

A short description of data set [25]: Biodistribution of [18F]-FEDPN in alpha estrogen receptor knock out mouse brain after 2 h; (n=3). Type of data set: ADME, organism-based. The settings on record: in vivo. An outline of the steps: as §5
The nature of data set [26]: Biodistribution of [18F]-FEDPN in rat kidney after 1 hr when given in tail vein; (n=5). The data set is classed as ADME, organism-based. Particulars: in vivo, iv. An outline of the steps:
(§6)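 Immature female Sprague–Dawley rats (<25 days old) anesthetized with isoflurane/O2. Given 20 µCi tracer by tail vein in 150 µL of 20% ethanol/saline. […] Killed at 30 min, 1 h or 2 h. Blood and organs blotted, weighed and gamma-counted against a standard dilution of the injectate. Reported as %ID/g ± SD, n=5.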

Data set [27] is described as follows: Biodistribution of [18F]FEDPN in beta estrogen receptor knock out mouse blood after 2 h; (n=3). The settings on record: in vivo. Type of data set: ADME, organism-based. An outline of the steps: as §3
Data set [28] can be described thus: Biodistribution of [18F]FEDPN in rat ovaries after 2 h when given in tail vein; (n=5). The settings on record: in vivo, iv. The data set is classed as ADME, organism-based, Female gonad. An outline of the steps: as §4
Data set [29] is described as follows: Biodistribution of [18F]-FEDPN in rat fat after 1 h when given in tail vein; (n=5). Type of data set: ADME, organism-based, Adipose tissue. Particulars: in vivo, iv. An outline of the steps: as §6
A short description of data set [30]: Biodistribution of [18F]FEDPN in beta estrogen receptor knock out mouse thymus after 1 h; (n=3). The data set is classed as ADME, organism-based. The settings on record: in vivo. The method in brief: as §3
Data set [31] in a line: Biodistribution of [18F]-FEDPN in rat spleen after 2 hr when given in tail vein; (n=5). Particulars: in vivo, iv. Type of data set: ADME, organism-based. The method in brief: as §6
Data set [32] in a line: Biodistribution of [18F]FEDPN in alpha estrogen receptor knock out mouse thymus after 2 h; (n=3). The data set is classed as ADME, organism-based. The settings on record: in vivo. The method in brief:
as §3

Data set [33] is described as follows: Biodistribution of [18F]FEDPN in rat ovaries after 1 h block when given in tail vein; (n=5). Type of data set: ADME, organism-based, Female gonad. The settings on record: in vivo, iv. The method in brief: as §4
Data set [34] can be described thus: Biodistribution of [18F]-FEDPN in alpha estrogen receptor knock out mouse ovaries after 1 h; (n=3). Particulars: in vivo. The data set is classed as ADME, organism-based, Female gonad. The method in brief: as §5
The nature of data set [35]: Biodistribution of [18F]FEDPN in beta estrogen receptor knock out mouse ovaries after 2 h; (n=3). The data set is classed as ADME, organism-based, Female gonad. Particulars: in vivo. The method in brief:
as §3

The nature of data set [36]: Biodistribution of [18F]FEDPN in alpha estrogen receptor knock out mouse liver after 30 min; (n=3). The data set is classed as ADME, organism-based. The settings on record: in vivo, 0.5 h. The method in brief:
as §5

SMILES strings stand for the structures.

Turning to `C[C@]12CC[C@@H]3c4ccc(O)cc4CC[C@H]3[C@@H]1C[C@@H](F)[C@@H]2O` [FLUOROESTRADIOL], the Biodistribution turned out to be 1.08 %ID/g in data set [1]; 0.91 %ID/g in data set [2]; 0.19 %ID/g in data set [3]; 0.81 %ID/g in data set [4]; 0.41 %ID/g in [5]; 3.74 %ID/g in [6]. In addition, the Biodistribution in [7] worked out at 0.14 %ID/g; in data set [8] it was 0.2 %ID/g; in [9], 0.68 %ID/g; in data set [10], 0.37 %ID/g; in data set [11], 0.73 %ID/g; in [12] it was 1.07 %ID/g. Moreover, the Biodistribution in [13] came out at 0.15 %ID/g; in [14], 0.09 %ID/g; in data set [15], 1.65 %ID/g; in data set [16], 1.26 %ID/g; in [17] it was 0.77 %ID/g.

Take `N#C[C@H](c1ccc(O)cc1)[C@@H](CCF)c1ccc(O)cc1`: the Biodistribution in data set [18] is reported as 0.41 %ID/g; in data set [19], 0.71 %ID/g; in data set [20], 3.79 %ID/g; in [21], 1.06 %ID/g; in data set [22], 1.6 %ID/g; in [23], 0.16 %ID/g. In addition, the Biodistribution is 0.96 %ID/g in data set [24]; 0.28 %ID/g in data set [25]; 1.75 %ID/g in data set [26]; 0.18 %ID/g in data set [27]; 0.21 %ID/g in [28]; 0.37 %ID/g in [29]. Besides, the Biodistribution in [30] was 0.25 %ID/g; in [31] it was 0.06 %ID/g; in data set [32], 0.28 %ID/g; in data set [33], 0.26 %ID/g; in [34], 0.52 %ID/g; in [35], 0.17 %ID/g. This compound had a Biodistribution in data set [36] of 3.7 %ID/g.

For the origin of these results see ChEMBL document CHEMBL1141109, “Synthesis of an estrogen receptor beta-selective radioligand: 5-[18F]fluoro-(2R,3S)-2,3-bis(4-hydroxyphenyl)pentanenitrile and comparison of in vivo distribution with 16alpha-[18F]fluoro-17beta-estradiol” (J Med Chem, 2005).
